Laboratory results: ChEMBL document CHEMBL1126093, “Structural features of substituted purine derivatives compatible with depletion of human O6-alkylguanine-DNA alkyltransferase” (J Med Chem, 1992)
Activity calls are given as the source filed them. The calls are words filed in the database; no cut-off is given here.

How the values were obtained:
[1] = target: T1, Methylated-DNA--protein-cysteine methyltransferase (Homo sapiens) (UniProt P16455); experiment: In vitro inhibition of human alkyl transferase in HT-29 cell-free extracts.
T1 sequence (whole entry): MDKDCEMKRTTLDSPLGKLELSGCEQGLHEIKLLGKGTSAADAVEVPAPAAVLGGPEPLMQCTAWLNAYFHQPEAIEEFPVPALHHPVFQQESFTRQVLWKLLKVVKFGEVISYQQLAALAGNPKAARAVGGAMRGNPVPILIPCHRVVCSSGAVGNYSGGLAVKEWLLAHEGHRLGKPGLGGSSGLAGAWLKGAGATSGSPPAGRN
Summary of the method: (§1)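 HT29 crude cell extract incubated 30 min with derivative (0–400 μM, from 100 mM DMSO stocks) in 50 mM Tris-HCl pH 7.5, 0.1 mM EDTA, 5 mM DTT. Remaining AGT activity measured as loss of O⁶-[³H]methylguanine from [³H]methylnitrosourea-methylated calf thymus DNA. Dose for 50% inactivation read from %-activity-remaining vs dose plots; at least duplicates averaged.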

[2] = target: T1, Methylated-DNA--protein-cysteine methyltransferase (Homo sapiens); experiment: Inhibitory activity against alkyl transferase in HT-29 cells; format: cell-based
Summary of the method: (§2)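 HT29 cells plated at 5 × 10⁶ per T75 flask and grown 3 days. Medium then replaced with medium holding increasing derivative concentrations (range 0.05–400 μM where soluble) for 4 h. Cells rinsed with PBS, harvested, frozen at -80 °C, then extracted. AGT activity assayed by O⁶-[³H]methylguanine loss from [³H]methylated DNA. 50% inactivation dose taken from plots; at least duplicates.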

[3] = target: T1, Methylated-DNA--protein-cysteine methyltransferase (Homo sapiens); experiment: Inhibitory activity against alkyl transferase in HT-29 cell-free extracts; inactive; summary of the method: as §1
[4] = target: T1, Methylated-DNA--protein-cysteine methyltransferase (Homo sapiens); experiment: The compound was tested for its inhibitory activity against alkyl transferase in HT-29 cells; inactive; format: cell-based; summary of the method: as §2

| SMILES | ED50 [1] [µM] | ED50 [2] [µM] | ED50 [3] | ED50 [4] |
| --- | --- | --- | --- | --- |
| Nc1nc(OCc2ccccc2)c2ncn(C3O[C@H](CO)[C@@H](O)[C@H]3O)c2n1 (some centres undefined) | 11 | 2 | – | – |
| CCOC(=O)Cn1cnc2c(OCc3ccccc3)nc(N)nc21 | 30 | 3 | – | – |
| Nc1nc(OCc2ccc(Cl)cc2)c2ncn(C3O[C@H](CO)[C@@H](O)[C@H]3O)c2n1 (some centres undefined) | 10 | 5 | – | – |
| c1ccc(COc2[nH]cnc3ncnc2-3)cc1 | 85 | 36 | – | – |
| N#CCn1cnc2c(OCc3ccccc3)nc(N)nc21 | 13 | 0.8 | – | – |
| Nc1nc(OCc2ccccc2)c2ncn([C@H]3C[C@H](O)[C@@H](CO)O3)c2n1 | 2 | 0.5 | – | – |
| Nc1nc(O)c2c(ncn2Cc2ccccc2)n1 | – | – | inactive | – |
| NC(=O)Cn1cnc2c(OCc3ccccc3)nc(N)nc21 | 47 | 7.5 | – | – |
| Cc1ccc(COc2nc(N)nc3c2ncn3C2O[C@H](CO)[C@@H](O)[C@H]2O)cc1 (some centres undefined) | 9 | 3 | – | – |
| CCOC(=O)Cn1cnc2nc(N)nc(OCc3ccccc3)c21 | – | – | inactive | – |
| Cc1ccc(CSc2[nH]c(N)nc3ncnc2-3)cc1 | – | – | inactive | – |
| Nc1nc(OCc2ccccc2)c2ncn(CC(=O)O)c2n1 | 157 | – | – | inactive |
| CCC(O)Cn1cnc2c(OCc3ccccc3)nc(N)nc21 (centres undefined) | 13 | 2 | – | – |
| NC(=O)Cn1cnc2nc(N)nc(OCc3ccccc3)c21 | – | – | inactive | – |
| Nc1nc(SCc2ccc([N+](=O)[O-])cc2)c2ncn([C@@H]3O[C@H](CO)[C@@H](O)[C@H]3O)c2n1 | – | – | inactive | – |

Continued, values first:

| ED50 [1] [µM] | ED50 [2] [µM] | ED50 [3] | ED50 [4] | SMILES |
| --- | --- | --- | --- | --- |
| – | – | inactive | – | N#CCn1cnc2nc(N)nc(OCc3ccccc3)c21 |
| 0.2 | 0.08 | – | – | Cc1ccc(COc2nc(N)nc3nc[nH]c23)cc1 |
| – | – | inactive | – | CCC(O)Cn1cnc2nc(N)nc(OCc3ccccc3)c21 (centres undefined) |
| 0.2 | 0.08 | – | – | Nc1nc(OCc2ccc(Cl)cc2)c2[nH]cnc2n1 |
| 20 | 4 | – | – | C=CCOc1nc(N)nc2nc[nH]c12 |
| 350 | 120 | – | – | COc1nc(N)nc2nc[nH]c12 |
| – | – | inactive | – | Nc1nc(SCc2ccccc2)c2[nH]cnc2n1 |
| – | – | – | inactive | Nc1nc(OCc2ccccc2)c2c(ncn2CC(=O)O)n1 |
| 0.2 | 0.05 | – | – | Nc1nc(OCc2ccc(F)cc2)c2[nH]cnc2n1 |
